Screens as filed in PubChem BioAssay.
TAAR1 antagonist = antagonists of human TAAR1. Q96RJ0. CHO RD-HGA16 TAAR1, Fluo-8 calcium fluorescence, antagonist. inhibition, % at 3 µM. 360,000 tested, 1.5% active. AID 624466;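 active means inhibition above a per-plate cutoff, the mean inhibition of test compounds on that plate plus 3 SD, cut at about 49% in these data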;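 further: 0% = DMSO plus EC80 beta-PEA response and 100% = DMSO alone without agonist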
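Test system: RD-HGA16 CHO cells with stable hTAAR1 and Gα16 / Probe or stimulus: EC80 β-phenethylamine stimulus / Times: seeding 17-24 h prior, 75-min 37 °C, 30-min RT dye loading / Detection: Fluo-8 calcium-sensitive fluorescence / Read-out basis: % inhibition scaled between DMSO and EC80 PEA controls / Repeats: singlicate, one well per test compound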
CHO parental Ca = signal in parental CHO cells, OX1R antagonist counter-screen | parental CHO-K1, ATP-induced calcium, Fluo-8 fluorescence | inhibition, % at 5.6 µM | AID 463079 | 330,000 tested, 0.63% active;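 active means inhibition above that plate's mean sample inhibition plus 3 SD, cut at about 26% in these data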;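 further: 0% = ATP-challenged DMSO wells and 100% = DMSO wells without ATP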
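Material: Parental CHO cells | Reagent: ATP | Compound dosing: Single nominal dose of 5.6 µM per compound | Detection: Intracellular calcium via Fluo-8 no-wash fluorescent dye | Read-out: % inhibition of ATP-induced calcium mobilization | Benchmarks: Low control ATP plus DMSO, high control DMSO only | Replicates: Singlicate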
OX1R antag-1 = human HCRTR1 antagonism; AID 434989; 330,000 tested, 0.43% active; O43613; CHO/OX1R cells, Fluo-8 calcium fluorescence, orexin A; inhibition, % at 5 µM;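 active means inhibition above its plate's threshold, mean inhibition of all tested compounds on the plate plus 3 SD, cut at about 37% in these data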;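 further: 0% = orexin A challenge wells and 100% = SB-334867-A antagonist wells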
Target sequence (O43613 whole entry, looked up): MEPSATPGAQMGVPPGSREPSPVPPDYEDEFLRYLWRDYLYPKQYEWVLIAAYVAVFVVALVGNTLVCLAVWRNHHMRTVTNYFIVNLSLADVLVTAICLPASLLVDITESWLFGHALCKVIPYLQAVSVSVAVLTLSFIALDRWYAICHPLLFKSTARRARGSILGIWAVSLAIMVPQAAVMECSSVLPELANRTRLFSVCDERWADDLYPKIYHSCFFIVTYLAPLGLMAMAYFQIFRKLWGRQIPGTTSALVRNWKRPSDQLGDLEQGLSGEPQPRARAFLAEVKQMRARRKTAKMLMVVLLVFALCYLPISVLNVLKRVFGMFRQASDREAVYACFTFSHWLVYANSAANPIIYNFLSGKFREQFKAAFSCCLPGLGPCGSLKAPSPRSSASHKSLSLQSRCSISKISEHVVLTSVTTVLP
GPR7 antagonist = antagonists of human GPR7 (neuropeptides B/W receptor 1) | P48145 | GPR7-expressing cells, fluorescence antagonist assay | inhibition, % at 4.4 µM | 290,000 tested, 1.1% active | AID 1861; in the data active means inhibition above about 16%, passing the limit was not always enough;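 further: cells stimulated with the agonist NPW; 0% = agonist with vehicle and 100% = vehicle without agonist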
OX1R antag-2 = OX1R (human) antagonism | OX1R-expressing cells, FRET antagonist read-out | inhibition, % at 6.6 µM | 330,000 tested, 1.8% active | AID 485270; in the data active means inhibition mostly above about 38%, no sharp cut-off; inactive means mostly below about 40%;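 further: 0% = agonist challenge alone and 100% = reference antagonist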
TAAR1 agonist = human TAAR1 agonism; CHO RD-HGA16 TAAR1, Fluo-8 calcium fluorescence; vehicle wells 0%, saturating PEA agonist 100%; Q96RJ0; 360,000 tested, 0.99% active; activation, % at 3 µM;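 active means activation above the mean activation of all test compounds in the run plus 3 SD, cut at about 38% in these data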
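System: CHO RD-HGA16 cells carrying human TAAR1 plus Gα16; Incubation: 17-24 h seeding, 75 min 37 °C dye, 30 min RT; Measured by: Fluo-8 fluorescence, 5 s baseline then 140 s kinetic read; Control set: DMSO and PEA EC100; Replication: single well for each compound.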
* hit, by the source's call; nt = no result given. Shown are actives, neighbours in structure and some others; about 4.6% of the full set was active somewhere.

SMILES | TAAR1 antagonist | CHO parental Ca | OX1R antag-1 | GPR7 antagonist | OX1R antag-2 | TAAR1 agonist
Cc1ccc(NC(=O)c2cc3c(CO)cnc(C)c3oc2=Nc2cccc(C(N)=O)c2)cc1 | -22 | -17 | -11 | -8 | 11 | 2
COc1ccc(C(=O)Nc2ccc3ccccc3c2)c(OC)c1 | 8 | -10 | -13 | -1 | 26 | 6
O=C(COc1ccccc1)Nc1ccccc1NS(=O)(=O)c1cccs1 | 12 | -11 | -13 | -8 | 17 | 0
CS(=O)(=O)Nc1ccc(N2CCCCC2)c(Cl)c1 | -1 | 3 | -12 | 6 | 12 | 7
COCCNc1nc(-c2ccccc2)nc2ccccc12 | 10 | -28 | -7 | -3 | 46* | 2
Cc1ccnc(NC(=O)c2cc([N+](=O)[O-])cc([N+](=O)[O-])c2)c1 | 10 | -7 | -17 | -12 | 17 | 5
Cc1ccc(C(C)C)c(OCCn2c(=O)oc3ccccc32)c1 | 72* | 6 | -1 | -8 | 23 | 13
CCc1ccccc1NC(=O)CSc1ncn[nH]1 | -5 | -5 | 1 | -3 | 1 | 2
CC(=O)N(C1=C(N)C(=O)c2ccccc2C1=O)c1ccccc1 | -24 | -3 | -12 | 9 | 46* | 0
Cc1ccc(C)c(NC(=O)[C@@H]2CCCN2S(=O)(=O)c2ccccc2F)c1 | 10 | -10 | 21 | nt | 43* | 5
COc1cc(S(=O)(=O)NCc2ccncc2)ccc1Br | 5 | 31* | 11 | 3 | 8 | 2
CNc1nc2cc([N+](=O)[O-])c([N+](=O)[O-])cc2nc1NC | 8 | 59* | 27 | 21 | 45 | 16
CC(C)[C@@H](C)/C=C/[C@@H](C)[C@H]1CC[C@@H]2[C@]1(C)CCC1[C@]23C=C[C@]2(C[C@@H](O)CC[C@]12C)N(c1ccc(Br)cn1)O3 (stereo not given in full) | -20 | nt | nt | nt | nt | 0
CC1CC(=O)c2cc(-c3ccccc3)oc2C1 (stereo not given) | -22 | nt | nt | nt | nt | 6
O=C(Nc1cc(S(=O)(=O)N2CCOCC2)ccc1N1CCCCC1)c1cc(-c2ccccn2)nc2ccccc12 | 37 | -17 | -32 | -5 | 11 | 10
COc1ccc(/C=N/NC(=O)CCn2c3ccccc3c3ccccc32)cc1OC | 16 | -19 | 7 | -3 | 59* | 16
O=[N+]([O-])c1cc(C=Nc2ccc3ccccc3c2)ccc1Br | 15 | -9 | 0 | -5 | 64* | -1
Nc1nonc1-n1nnc(C(=O)N/N=C/c2cccnc2)c1CSc1ccc(Cl)cc1 | 56* | 0 | 20 | -13 | 47* | 20
Cc1cc(NC(=O)c2cc([N+](=O)[O-])cc([N+](=O)[O-])c2)no1 | -29 | -9 | -22 | -9 | 57* | 1
Cc1csc(NC(=O)c2cc([N+](=O)[O-])cc([N+](=O)[O-])c2)n1 | 0 | 3 | -22 | -4 | 64* | 7
COc1ccc(S(=O)(=O)Nc2cccc(S(=O)(=O)N(C)C)c2)cc1[N+](=O)[O-] | -20 | nt | nt | nt | nt | 1
COc1ccc(CCN(Cc2ccccn2)C(=S)Nc2ccccc2Cl)cc1OC | -39 | -8 | -7 | 18 | 41* | 0
COc1ccc(CCN(C)CCc2ccc(OC)c(OC)c2)cc1OC | -15 | -10 | -12 | nt | 15 | 2
C=CCn1c(C)cc(C(=O)CSc2nc3ccccc3o2)c1C | 15 | 43* | 41* | -6 | 35 | 2
COC(=O)c1cc2c(c3c4cc(OC)ccc4n(S(=O)(=O)c4ccc(OC)cc4)c13)C(=O)N(Cc1ccccc1)C2 | -24 | nt | nt | nt | nt | 0
CC(=O)N(C1=C(Cl)C(=O)c2ccccc2C1=O)C1CCCCC1 | 40 | 38* | 22 | -19 | 71* | 42*
C=CCn1c(O)c2ccc(C(=O)N=NC(=O)COc3ccccc3F)cc2c1O | 5 | -16 | -15 | nt | 58* | 1
CC(C(=O)N1CCCc2ccccc21)N1C(=O)c2ccccc2C1=O (stereo not given) | 5 | -16 | -12 | -5 | 16 | 0
